Results on three compounds are retold here after ChEMBL document CHEMBL2380254, “Optimization of tocotrienols as antiproliferative and antimigratory leads” (Eur J Med Chem, 2013).

The subject of one assay is SNB-75. The assay can be described thus: Growth inhibition of human SNB75 cells assessed as cell growth at 10 uM after 48 hrs by sulforhodamine B assay. The conditions noted are these: SNB-75, 48 h, read-out: Activity. It counts as functional. The essentials: (§1)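 Single-dose NCI-60 test at 10 µM. Cells were grown in RPMI 1640 with 5% FBS and 2 mM L-glutamine, preincubated 24 h, with T0 plates TCA-fixed. Exposure was 48 h at 37 °C, 5% CO2. Cells were fixed with cold TCA (final 10%, 4 °C, 60 min), stained with SRB and read at 515 nm. Percent growth was taken relative to T0 and untreated control; negative values denote cell kill.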

Another assay has as its system SK-OV-3. Description: Growth inhibition of human SKOV3 cells assessed as cell growth at 10 uM after 48 hrs by sulforhodamine B assay. The note with it: SK-OV-3, 48 h, read-out: Activity. It counts as functional. Summed up: as §1
(In SRB staining, fixed cells bind dye roughly in proportion to their protein.)

In the next assay the test system is U-251. Description: Growth inhibition of human U251 cells after 48 hrs by sulforhodamine B assay. It counts as functional. The conditions noted are these: U-251, 48 h. The essentials:
(§2)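 NCI-60 five-dose screen. Cells were grown in RPMI 1640 with 5% FBS and 2 mM L-glutamine, plated at 5000–40,000 cells/well and incubated 24 h before dosing, with T0 plates TCA-fixed. DMSO stocks were diluted to doses of […] and exposed 48 h at 37 °C, 5% CO2. Cells were fixed with cold TCA (final 10%, 60 min, 4 °C), stained with 0.4% SRB in 1% acetic acid for 10 min, solubilized in 10 mM trizma base and read at 515 nm. GI50 is where 100×(T−T0)/(C−T0)=50.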

The nature of assay [1]: Growth inhibition of human HCC2998 cells assessed as cell growth at 10 uM after 48 hrs by sulforhodamine B assay. It counts as functional. The note with it: HCC 2998, 48 h, read-out: Activity. The essentials: (§3)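 NCI-60 single-dose screen at 10 µM: cells in RPMI 1640 with 5% FBS, preincubated 24 h, then exposed 48 h at 37 °C. TCA fixation (16% final for suspension cells), SRB staining, absorbance 515 nm. Percent growth relative to time-zero and untreated control plates; negative values indicate cell kill.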

The subject of a further assay is HL-60(TB). The assay can be described thus: Growth inhibition of human HL-60(TB) cells assessed as cell growth at 10 uM after 48 hrs by sulforhodamine B assay. The note with it: HL-60, 48 h, read-out: Activity. Type of assay: functional. The essentials: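 NCI-60 single-dose screen run at 10 µM on HL-60(TB) suspension cells in RPMI 1640 with 5% FBS and 2 mM L-glutamine. Cells were preincubated for 24 h, with a time-zero plate fixed then. Exposure lasted 48 h at 37 °C. Settled cells were fixed with TCA (16% final), stained with SRB and read at 515 nm. Percent growth is relative to control and T0.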

The next assay has as its system HCT-116. Description: Growth inhibition of human HCT116 cells after 48 hrs by sulforhodamine B assay. The conditions noted are these: HCT-116, 48 h. It counts as functional. The essentials: (§4)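 NCI-60 screen: cells in RPMI 1640 with 5% FBS and 2 mM glutamine, 5000–40,000 cells/well, preincubated 24 h. Five concentrations (10-fold dilutions; 100 to 0.001 µM) applied for 48 h at 37 °C. TCA fixation, SRB stain, absorbance at 515 nm. Time-zero plates included; GI50 where 100×(T−T0)/(C−T0)=50.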

The next assay has as its system NCI-H322M. Description: Growth inhibition of human NCI-H322M cells assessed as cell growth at 10 uM after 48 hrs by sulforhodamine B assay. Type of assay: functional. The conditions noted are these: read-out: Activity. The essentials: (§5)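 Single-dose NCI-60 screen: adherent cells in RPMI 1640 with 5% FBS were exposed to 10 µM for 48 h at 37 °C after a 24 h preincubation. They were fixed in situ with cold TCA (10% final), stained with 0.4% SRB in 1% acetic acid, solubilized in 10 mM Tris base, and read at 515 nm. Percent growth was taken relative to time-zero and control plates.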

A further assay relates to HOP-92. The assay can be described thus: Growth inhibition of human HOP92 cells after 48 hrs by sulforhodamine B assay. Type of assay: functional. The note with it: HOP-92, 48 h. The essentials:
as §4

In the next assay the test system is MCF7. The assay can be described thus: Antiproliferative activity against human MCF7 cells by MTT assay. It counts as functional, cell-based. Summed up:
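Cells plated at 8 × 10^3/well (MDA-MB-231) or 10^4/well (MCF7) in 96-well plates. Compounds fed in media with 5% FBS (MDA-MB-231) or 1% FBS (MCF7). MTT read-out of viable cells.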

Assay [2] in a line: Growth inhibition of human NCI-ADR-RES cells after 48 hrs by sulforhodamine B assay. Type of assay: functional. The essentials: (§6)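 NCI-60 panel cells grown in RPMI 1640 with 5% FBS and 2 mM L-glutamine, seeded at 5000–40,000 cells/well and preincubated 24 h. Five 10-fold dilutions (0.001–100 µM) from DMSO stocks were added for 48 h at 37 °C. Adherent cells were fixed with cold TCA (10% final) for 60 min at 4 °C, stained with 0.4% SRB, and read at 515 nm. GI50 was set where 100×(T−T0)/(C−T0)=50.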

The test system of a further assay is A549. Description: Growth inhibition of human A549/ATCC cells assessed as cell growth at 10 uM after 48 hrs by sulforhodamine B assay. It counts as functional. The conditions noted are these: A549, 48 h, read-out: Activity. The essentials: as §3
The next assay deals with OVCAR-8. Description: Growth inhibition of human OVCAR8 cells assessed as cell growth at 10 uM after 48 hrs by sulforhodamine B assay. Type of assay: functional. The note with it: OVCAR-8, 48 h, read-out: Activity. Summed up:
as §5

The subject of a further assay is SR. Description: Growth inhibition of human SR cells after 48 hrs by sulforhodamine B assay. Type of assay: functional. The essentials:
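Suspension leukemia line in RPMI 1640 with 5% FBS and 2 mM L-glutamine, NCI-60 five-dose format ([…]), 48 h at 37 °C. Settled cells were fixed with 80% TCA (final 16%), stained with SRB and read at 515 nm. GI50 is where 100×(T−T0)/(C−T0)=50, with T0 measured at dosing.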

For a further assay, the system named is NCI-H460. Description: Growth inhibition of human NCI-H460 cells assessed as cell growth at 10 uM after 48 hrs by sulforhodamine B assay. Type of assay: functional. The note with it: NCI-H460, 48 h, read-out: Activity. The essentials:
as §5

For another assay, the system named is DU-145. The assay can be described thus: Growth inhibition of human DU145 cells after 48 hrs by sulforhodamine B assay. Type of assay: functional. The note with it: DU-145, 48 h. The essentials:
as §4

The test system of the next assay is KM12. The assay can be described thus: Growth inhibition of human KM12 cells assessed as cell growth at 10 uM after 48 hrs by sulforhodamine B assay. It counts as functional. The note with it: KM12, 48 h, read-out: Activity. The essentials: as §3
In a further assay the test system is PC-3. The assay can be described thus: Growth inhibition of human PC3 cells after 48 hrs by sulforhodamine B assay. Type of assay: functional. The note with it: PC-3, 48 h. Summed up:
as §6

A further assay deals with SNB-19. Description: Growth inhibition of human SNB19 cells assessed as cell growth at 10 uM after 48 hrs by sulforhodamine B assay. The conditions noted are these: SNB-19, 48 h, read-out: Activity. Type of assay: functional. The essentials: as §1
The nature of assay [3]: Growth inhibition of human EKVX cells after 48 hrs by sulforhodamine B assay. Type of assay: functional. The essentials: as §4
The test system of another assay is ACHN. The assay can be described thus: Growth inhibition of human ACHN cells assessed as cell growth at 10 uM after 48 hrs by sulforhodamine B assay. It counts as functional. The conditions noted are these: read-out: Activity. The essentials: as §3
The next assay deals with HT-29. The assay can be described thus: Growth inhibition of human HT-29 cells after 48 hrs by sulforhodamine B assay. The conditions noted are these: HT-29, 48 h. Type of assay: functional. Summed up:
as §4

The subject of another assay is UACC-257. The assay can be described thus: Growth inhibition of human UACC257 cells after 48 hrs by sulforhodamine B assay. It counts as functional. The note with it: UACC-257, 48 h. The essentials:
as §2

The structures appear in SMILES notation. pIC50: −log10 of the molar value. Bounds are passed on as bounds.

Broadly, the GI50 is the concentration at which growth is held to half of that of the control. Higher therefore signals less potent growth inhibition. A word on the pIC50: it is −log10 of the IC50, conventionally taken in molar units. A low value points to a high IC50. As for `CC(C)=CCC/C(C)=C/CC/C(C)=C/CC[C@]1(C)CCc2c3c(cc(C)c2O1)OCN(CCc1ccc(O)cc1)C3`, the growth at 10 µM was 44.4% in the assay with SNB-75; 69.1% in the assay with SK-OV-3; -84.7% in [1]; 31.2% with HL-60(TB); 29.7% with NCI-H322M; 76.6% with A549. The growth at 10 µM in the assay with OVCAR-8 is -74.3%; with NCI-H460, -44.4%; in the assay on KM12, -19.4%; in the assay with SNB-19 it was 92.1%; in the assay with ACHN, 91%. In addition, the GI50 in the assay on U-251 stood at 4.32 µM; with HCT-116, 3.88 µM; in the assay on HOP-92, 4 µM; in assay [2], 5.93 µM; with SR, 1.37 µM; in the assay with DU-145 it was 5.75 µM. Moreover, the GI50 was 5.07 µM in the assay with PC-3, 6.13 µM in [3], 3.53 µM with HT-29 and 7.33 µM in the assay with UACC-257. In addition, in the assay on MCF7, the pIC50 was 4.74.

Consider `CC(C)=CCC/C(C)=C/CC/C(C)=C/CC[C@]1(C)CCc2c3c(c(C)c(C)c2O1)OCN(CCCCO)C3`, for which the growth at 10 µM is 74.2% in the assay on SNB-75; 76.9% in the assay on SK-OV-3; -61.8% in assay [1]; 72.2% with HL-60(TB); 84.8% with NCI-H322M; 70% in the assay on A549. In addition, the growth at 10 µM in the assay on OVCAR-8 came out at 87.3%; with NCI-H460, 4.31%; in the assay with KM12, 27.3%; in the assay on SNB-19, 71.3%; with ACHN, 78.8%. The GI50 was 1.55 µM in the assay on U-251; 2 µM in the assay with HCT-116; 2.9 µM in the assay with HOP-92; greater than 10 µM in [2]; 2.47 µM in the assay with SR; 6.55 µM in the assay on DU-145. The GI50 in the assay with PC-3 is 8.37 µM; in assay [3] it was greater than 10 µM; in the assay on HT-29, 2.87 µM; in the assay with UACC-257, 1.73 µM. This compound gave a pIC50 in the assay with MCF7 of less than 4.70.

Turning to `CC(C)=CCC/C(C)=C/CC/C(C)=C/CC[C@]1(C)CCc2c3c(cc(C)c2O1)OCN(CCCCO)C3`, the growth at 10 µM in the assay on SNB-75 is 41.5%; in the assay with SK-OV-3, 26.4%; in assay [1], -88.7%; in the assay with HL-60(TB), -2.37%; with NCI-H322M, 48.5%; with A549, -37.7%. For the same compound, the growth at 10 µM with OVCAR-8 is -13.3%; in the assay on NCI-H460, -20.4%; with KM12 it was -89.5%; with SNB-19, -28.3%; in the assay with ACHN, -57.1%. The 50% growth inhibitory concentration (GI50) with U-251 stood at 6.64 µM; in the assay on HCT-116, 16 µM; in the assay on HOP-92, 10.1 µM; in assay [2] it was 16.8 µM; in the assay on SR it was 7.26 µM; in the assay on DU-145 it was 16.7 µM. Further, the GI50 in the assay with PC-3 worked out at 16.2 µM; in [3], 19.6 µM; in the assay on HT-29, 8.33 µM; in the assay on UACC-257 it was 11.4 µM. Moreover, in the assay with MCF7, the pIC50 was 4.79.
